In ChEMBL document CHEMBL1154374, “Lipophilic 2,5-disubstituted pyrroles from the marine sponge Mycale sp. inhibit mitochondrial respiration and HIF-1 activation” (J Nat Prod, 2009):
pIC50: −log10 of the molar value. Activity calls are given as the source filed them. The calls are words filed in the database; no cut-off is given here.

Experiments:
[1] = biological target: T1, Hypoxia inducible factors; HIF-1-alpha, HIF-2-alpha (Homo sapiens, UniProt Q16665+Q99814); test: Inhibition of hypoxia-induced HIF1 activation in human T47D cells by pTK-HRE3-luciferase reporter gene assay; format: cell-based
Summary of the method: (§1)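 T47D HIF-1 luciferase reporter under hypoxia (1% O2). Compounds supplied as 4 mM isopropanol stocks, final solvent under 0.75%. % inhibition = (1 − treated/induced light output) × 100. Concentration-response, one experiment in triplicate, mean ± SD.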

[2] = (§2) Inhibition of electron transport protein complex 1 in human T47D cells assessed as decrease in oxygen consumption by mitochondrial respiration assay; format: cell-based
Summary of the method: (§3)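 Oxygen consumption of intact T47D cells measured by an adapted isolated-mitochondria respiration method. Compounds tested at 1, 3, 10 and 30 μM. Three independent experiments, mean ± SD. One-way ANOVA with Bonferroni post hoc, p < 0.05.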

[3] = biological target: T1, Hypoxia inducible factors; HIF-1-alpha, HIF-2-alpha; test: Inhibition of hypoxia-induced HIF1 activation in human T47D cells at 30 uM by pTK-HRE3-luciferase reporter gene assay; format: cell-based; summary of the method: as §1
[4] = biological target: T1, Hypoxia inducible factors; HIF-1-alpha, HIF-2-alpha; test: Inhibition of 1,10-phenanthroline-induced HIF1 activation in human T47D cells at 10 uM by pTK-HRE3-luciferase reporter gene assay; format: cell-based
Summary of the method: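 T47D HIF-1 luciferase reporter; activation induced with 1,10-phenanthroline (10 μM). Compounds supplied as 4 mM isopropanol stocks, final solvent under 0.75%. % inhibition = (1 − treated/induced light output) × 100. Concentration-response, one experiment in triplicate, mean ± SD.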

T47D [5] = test: Inhibition of electron transport protein complex 2 in human T47D cells assessed as decrease in oxygen consumption at 10 uM in presence of succinate by mitochondrial respiration assay; format: cell-based
Summary of the method: (§4)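 Digitonin-permeabilized T47D cells, O2 consumption. Malate/pyruvate starts complex I respiration. Rotenone, then succinate (complex II substrate), then antimycin A, then TMPD/ascorbate (complex IV substrates) added sequentially. Rotenone and antimycin A from ethanol stocks, final 1 μM.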

T47D [6] = test: as §2; format: cell-based; summary of the method: as §3
T47D [7] = test: Inhibition of hypoxia-induced increase in VEGF production in human T47D cells at 30 uM after 16 hrs by ELISA; format: functional
Summary of the method: (§5)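 T47D cells held at 1% O2 for 16 h with compound at 10 or 30 μM. Secreted VEGF in conditioned medium measured by ELISA and normalized to total cell-lysate protein (micro BCA). One experiment in triplicate, mean ± SD. Compared with one-way ANOVA and Bonferroni post hoc.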

T47D [8] = test: Inhibition of electron transport protein complex 4 in human T47D cells assessed as decrease in oxygen consumption at 10 uM in presence of succinate by mitochondrial respiration assay; format: cell-based; summary of the method: as §4
T47D [9] = test: Inhibition of electron transport protein complex 1 in human T47D cells assessed as decrease in oxygen consumption at 10 uM by mitochondrial respiration assay; format: cell-based; summary of the method: as §4
T47D [10] = test: Inhibition of hypoxia-induced increase in VEGF production in human T47D cells at 10 uM after 16 hrs by ELISA; format: functional, cell-based; summary of the method: as §5
T47D [11] = test: Inhibition of electron transport protein complex 3 in human T47D cells assessed as decrease in oxygen consumption at 10 uM in presence of succinate by mitochondrial respiration assay; format: cell-based; summary of the method: as §4

CC(C)CCCCCCCCCCCCc1ccc(C=O)[nH]1
IC50 [1]: 20 µM

N#CCCCCCCCCCCCCCCCCCCCCc1ccc(C=O)[nH]1
pIC50 [2]: < 4.52 | inhibition [3]: < 50%

CC(C)CCCCCCCCCCCCCc1ccc(C=O)[nH]1
inhibition [3]: < 50%

CC/C=C\C/C=C\C/C=C\CCCCCCCc1ccc(C=O)[nH]1
inhibition [3]: < 50%

CCCCCC/C=C\CCCCCCCCCc1ccc(C=O)[nH]1
inhibition [3]: < 50%

CCCCCCCCCCCCCCCCc1ccc(C=O)[nH]1
inhibition [3]: < 50%

CCCCCCCCCCCCCCCc1ccc(C=O)[nH]1
inhibition [3]: < 50%

N#CCCCCCC/C=C\CCCCCCCCCCCCCc1ccc(C=O)[nH]1
inhibition [3]: < 50%

N#CCCCCCCCCCCCCC/C=C\CCCCCCc1ccc(C=O)[nH]1
inhibition [3]: < 50%

N#CCCCCCCCCCCCCCC/C=C\CCCCCCc1ccc(C=O)[nH]1
inhibition [3]: < 50%

N#CCCCCCCCCCCCCCCCC/C=C\C/C=C\CCc1ccc(C=O)[nH]1
inhibition [3]: < 50%

N#CCCCCCCCCCCCCCCCCCCCc1ccc(C=O)[nH]1
inhibition [3]: < 50%

N#CCCCCCCCCCCCCCCCCCCc1ccc(C=O)[nH]1
inhibition [3]: < 50%

CC/C=C\C/C=C\C/C=C\CCCCCCCCCCCc1ccc(C=O)[nH]1 [MYCALAZAL 3]
IC50 [1]: 20 µM

CCCCCCCCCCCCCCc1ccc(C=O)[nH]1 [MYCALAZAL 14]
IC50 [1]: 20 µM

CC(C)CCCCCCCCC/C=C\CCc1ccc(C=O)[nH]1 [MYCALAZAL 16]
IC50 [1]: 20 µM

CC(C)CCCCC/C=C\CCCCCCc1ccc(C=O)[nH]1 [MYCALAZAL 17]
IC50 [1]: 20 µM

CCC/C=C\C/C=C\CCCCCCCCCc1ccc(C=O)[nH]1 [MYCALAZAL 18]
IC50 [1]: 20 µM

CC/C=C\C/C=C\C/C=C\CCCCCCCCCc1ccc(C=O)[nH]1 [MYCALAZAL 20]
IC50 [1]: 20 µM

N#CCCCCCCCCCCCCCCCCCc1ccc(C=O)[nH]1 [MYCALENITRILE 1]
IC50 [1]: 10 µM | inhibition [4]: inactive

N#CCCCC/C=C\C/C=C\CCCCCCCCCCCCCCc1ccc(C=O)[nH]1 [MYCALENITRILE 5]
IC50 [1]: 10 µM | inhibition [4]: inactive

N#CCCCC/C=C\C/C=C\CCCCCCCCCCCCc1ccc(C=O)[nH]1 [MYCALENITRILE 7]
Activity (T47D [5]): inactive | pIC50 [2]: > 5.00 | Activity (T47D [6]): Dose-dependent effect | inhibition (T47D [7]): inactive | Activity (T47D [8]): inactive | Activity (T47D [9]): Active | inhibition (T47D [10]): inactive | IC50 [1]: 8.6 µM | Activity (T47D [11]): inactive | inhibition [4]: inactive

N#CCCCCCC/C=C\CCCCCCCCCCCc1ccc(C=O)[nH]1 [MYCALENITRILE 8]
IC50 [1]: 10 µM | inhibition [4]: inactive

N#CCCCCCC/C=C\CCCCCCCCCCCCCCCc1ccc(C=O)[nH]1 [MYCALENITRILE 10]
pIC50 [2]: < 4.52 | inhibition [3]: < 50%

N#CCCCCCCCCCCCCCCCc1ccc(C=O)[nH]1 [MYCALENITRILE 13]
IC50 [1]: 10 µM | inhibition [4]: inactive

N#CCCCC/C=C\C/C=C\CCCCCCCCCCc1ccc(C=O)[nH]1 [Mycalenitrile-6]
Activity (T47D [5]): inactive | pIC50 [2]: > 5.00 | Activity (T47D [6]): Dose-dependent effect | inhibition at 30 µM (T47D [7]): 50% | Activity (T47D [8]): inactive | Activity (T47D [9]): Active | IC50 [1]: 7.8 µM | Activity (T47D [11]): inactive | inhibition [4]: inactive
